In ChEMBL document CHEMBL4411287, “Discovery and optimization of a series of 3-substituted indazole derivatives as multi-target kinase inhibitors for the treatment of lung squamous cell carcinoma” (Eur J Med Chem, 2019):
Converted amounts (≈) assume the structure as drawn.

What was measured:
[1] = Solubility of compound; format: physicochemical
[2] = Permeability in human Caco2 cells at 5 uM after 120 mins by LC-MS/MS analysis relative to control; format: ADME, cell-based; details: Caco-2, read-out: Fabs
In short: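 Caco-2 (C2BBe1) monolayers grown confluent on collagen-coated transwell membranes. Buffer is HBSS with 10 mM HEPES at pH 7.4 and pH 6.8. Compound 5 µM added to the apical or basolateral side; duplicate samples taken at 120 min and analysed by LC-MS/MS. Results given as Papp A→B and B→A and efflux ratio B→A/A→B.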

[3] = Efflux ratio of permeability in human Caco2 cells at 5 uM after 120 mins by LC-MS/MS analysis; format: ADME, cell-based; details: Caco-2
In short: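 Caco-2 (C2BBe1) monolayers grown to confluence on collagen-coated transwell polycarbonate membranes. Compound at 5 μM added apically or basolaterally in HBSS with 10 mM HEPES at pH 7.4 and 6.8. Duplicate samples taken at 120 min and analysed by LC-MS/MS. Efflux ratio = Papp(B→A)/Papp(A→B).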

[4] = molecular target: Tyrosine-protein kinase ABL1 (Homo sapiens) (UniProt P00519); test: Inhibition of ABL (unknown origin) at 1000 nM relative to control
Chain of Tyrosine-protein kinase ABL1 (Homo sapiens) (P00519 whole entry): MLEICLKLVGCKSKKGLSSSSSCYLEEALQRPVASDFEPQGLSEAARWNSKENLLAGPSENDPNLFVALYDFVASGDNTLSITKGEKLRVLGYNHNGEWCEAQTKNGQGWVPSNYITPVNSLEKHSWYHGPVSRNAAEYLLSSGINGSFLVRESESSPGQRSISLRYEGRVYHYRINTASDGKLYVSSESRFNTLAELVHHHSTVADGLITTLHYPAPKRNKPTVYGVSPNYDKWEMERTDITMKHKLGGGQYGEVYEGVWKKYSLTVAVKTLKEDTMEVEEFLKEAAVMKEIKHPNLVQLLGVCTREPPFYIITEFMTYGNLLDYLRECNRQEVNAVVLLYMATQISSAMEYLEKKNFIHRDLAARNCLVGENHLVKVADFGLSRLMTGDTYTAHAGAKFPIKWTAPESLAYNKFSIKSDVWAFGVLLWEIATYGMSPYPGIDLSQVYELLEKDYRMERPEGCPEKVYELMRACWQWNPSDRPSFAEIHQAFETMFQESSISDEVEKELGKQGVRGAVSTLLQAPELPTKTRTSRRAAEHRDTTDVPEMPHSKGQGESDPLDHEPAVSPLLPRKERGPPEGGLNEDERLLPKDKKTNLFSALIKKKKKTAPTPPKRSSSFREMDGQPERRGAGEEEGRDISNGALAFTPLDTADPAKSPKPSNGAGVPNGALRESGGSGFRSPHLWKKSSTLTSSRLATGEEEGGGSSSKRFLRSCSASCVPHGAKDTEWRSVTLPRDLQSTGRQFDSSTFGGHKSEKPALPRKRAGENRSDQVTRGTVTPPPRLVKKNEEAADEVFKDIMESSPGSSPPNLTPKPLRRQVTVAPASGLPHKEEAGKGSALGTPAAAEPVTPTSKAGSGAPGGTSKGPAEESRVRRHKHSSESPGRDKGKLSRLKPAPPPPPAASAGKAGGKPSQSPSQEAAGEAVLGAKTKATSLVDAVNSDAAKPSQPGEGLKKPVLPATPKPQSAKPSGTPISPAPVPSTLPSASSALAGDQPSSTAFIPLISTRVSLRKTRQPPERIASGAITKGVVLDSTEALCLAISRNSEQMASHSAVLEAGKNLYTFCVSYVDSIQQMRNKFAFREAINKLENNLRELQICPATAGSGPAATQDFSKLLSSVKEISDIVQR

[5] = molecular target: Tyrosine-protein kinase receptor UFO (Homo sapiens) (UniProt P30530); test: Inhibition of AXL (unknown origin) at 1000 nM relative to control
[6] = molecular target: Macrophage colony-stimulating factor 1 receptor (Homo sapiens) (UniProt P07333); test: Inhibition of CSF-1R (unknown origin) at 1000 nM relative to control
Chain of Macrophage colony-stimulating factor 1 receptor (Homo sapiens) (P07333 whole entry): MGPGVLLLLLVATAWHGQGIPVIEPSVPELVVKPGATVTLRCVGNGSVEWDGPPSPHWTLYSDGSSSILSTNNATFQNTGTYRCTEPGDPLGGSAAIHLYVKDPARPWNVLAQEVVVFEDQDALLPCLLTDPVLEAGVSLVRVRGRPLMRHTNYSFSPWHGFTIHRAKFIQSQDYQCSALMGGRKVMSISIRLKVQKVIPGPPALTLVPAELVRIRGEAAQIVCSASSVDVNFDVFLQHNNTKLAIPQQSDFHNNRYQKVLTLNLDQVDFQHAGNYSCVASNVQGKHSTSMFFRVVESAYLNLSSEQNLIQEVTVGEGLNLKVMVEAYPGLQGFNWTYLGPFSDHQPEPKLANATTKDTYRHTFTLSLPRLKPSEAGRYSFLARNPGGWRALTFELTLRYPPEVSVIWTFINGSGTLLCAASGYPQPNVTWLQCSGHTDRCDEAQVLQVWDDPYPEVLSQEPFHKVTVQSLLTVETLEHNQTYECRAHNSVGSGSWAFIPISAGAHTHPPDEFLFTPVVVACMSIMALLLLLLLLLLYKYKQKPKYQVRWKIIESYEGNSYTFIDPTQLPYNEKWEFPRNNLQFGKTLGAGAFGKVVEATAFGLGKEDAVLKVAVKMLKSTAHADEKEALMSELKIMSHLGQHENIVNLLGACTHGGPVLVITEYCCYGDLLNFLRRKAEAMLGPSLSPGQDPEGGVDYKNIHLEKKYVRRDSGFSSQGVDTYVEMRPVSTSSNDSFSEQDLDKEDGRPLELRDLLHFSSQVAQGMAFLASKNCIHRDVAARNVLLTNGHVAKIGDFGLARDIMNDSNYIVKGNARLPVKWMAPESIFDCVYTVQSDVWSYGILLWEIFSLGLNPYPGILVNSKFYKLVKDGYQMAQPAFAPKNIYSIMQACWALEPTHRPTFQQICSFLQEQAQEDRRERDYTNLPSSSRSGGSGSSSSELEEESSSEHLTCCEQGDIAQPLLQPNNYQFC

[7] = molecular target: Epidermal growth factor receptor (Homo sapiens) (UniProt P00533); test: Inhibition of EGFR (unknown origin) at 1000 nM relative to control
Chain of Epidermal growth factor receptor (Homo sapiens) (P00533 whole entry, the tested form may be a part): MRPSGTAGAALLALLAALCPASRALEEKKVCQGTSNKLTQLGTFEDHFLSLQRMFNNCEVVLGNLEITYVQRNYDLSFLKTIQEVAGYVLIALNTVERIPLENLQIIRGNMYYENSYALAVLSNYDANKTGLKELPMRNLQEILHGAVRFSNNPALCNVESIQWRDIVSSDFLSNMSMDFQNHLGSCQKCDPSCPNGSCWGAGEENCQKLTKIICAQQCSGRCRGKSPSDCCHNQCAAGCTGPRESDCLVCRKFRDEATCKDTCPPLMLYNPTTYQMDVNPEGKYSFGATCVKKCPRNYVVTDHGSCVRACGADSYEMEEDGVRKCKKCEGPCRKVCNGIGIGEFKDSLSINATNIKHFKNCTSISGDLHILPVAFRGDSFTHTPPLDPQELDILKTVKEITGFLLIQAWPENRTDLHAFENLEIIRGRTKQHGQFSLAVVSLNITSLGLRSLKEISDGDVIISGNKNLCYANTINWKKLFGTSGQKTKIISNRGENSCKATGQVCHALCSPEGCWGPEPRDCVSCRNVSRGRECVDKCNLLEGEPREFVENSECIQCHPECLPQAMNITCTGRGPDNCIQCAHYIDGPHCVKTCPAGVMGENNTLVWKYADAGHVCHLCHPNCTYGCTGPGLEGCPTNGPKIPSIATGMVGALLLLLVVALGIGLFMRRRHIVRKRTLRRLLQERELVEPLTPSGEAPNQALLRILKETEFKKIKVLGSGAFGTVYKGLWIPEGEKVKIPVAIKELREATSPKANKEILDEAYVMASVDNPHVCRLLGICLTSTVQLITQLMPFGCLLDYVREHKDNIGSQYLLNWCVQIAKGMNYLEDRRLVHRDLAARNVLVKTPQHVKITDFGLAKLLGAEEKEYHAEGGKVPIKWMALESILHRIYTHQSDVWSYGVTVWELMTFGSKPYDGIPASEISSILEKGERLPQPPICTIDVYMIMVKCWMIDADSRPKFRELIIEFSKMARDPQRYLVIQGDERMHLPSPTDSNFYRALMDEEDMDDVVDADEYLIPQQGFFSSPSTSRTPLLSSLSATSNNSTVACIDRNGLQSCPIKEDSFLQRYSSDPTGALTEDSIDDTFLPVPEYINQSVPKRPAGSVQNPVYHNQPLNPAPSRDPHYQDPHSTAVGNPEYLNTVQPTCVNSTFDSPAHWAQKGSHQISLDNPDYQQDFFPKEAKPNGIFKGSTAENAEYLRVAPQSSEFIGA
In short: (§1)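 Purified recombinant kinase domains run in ELISA on precoated poly(Glu,Tyr) 4:1 (20 µg/mL) with 10 µM ATP in 50 mM HEPES pH 7.4, 50 mM MgCl2, 0.5 mM MnCl2, 0.2 mM Na3VO4, 1 mM DTT; 1% DMSO control; 60 min at 37 °C. Phosphotyrosine read by PY99 antibody, HRP anti-mouse IgG, OPD/H2O2 at 490 nm; inhibition = [1−A490/A490control]×100%; two separate experiments.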

[8] = molecular target: Ephrin type-A receptor 2 (Homo sapiens) (UniProt P29317); test: Inhibition of EPH-A2 (unknown origin) at 1000 nM relative to control; in short: as §1
[9] = molecular target: Fibroblast growth factor receptor 3 (Homo sapiens) (UniProt P22607); test: Inhibition of FGFR3 (unknown origin) at 1000 nM relative to control; in short: as §1
[10] = molecular target: Fibroblast growth factor receptor 4 (Homo sapiens) (UniProt P22455); test: Inhibition of FGFR4 (unknown origin) at 1000 nM relative to control; in short: as §1
[11] = molecular target: Receptor-type tyrosine-protein kinase FLT3 (Homo sapiens) (UniProt P36888); test: Inhibition of FLT-3 (unknown origin) at 1000 nM relative to control; in short: as §1
[12] = molecular target: Tyrosine-protein kinase JAK1 (Homo sapiens) (UniProt P23458); test: Inhibition of JAK1 (unknown origin) at 1000 nM relative to control; in short: as §1
[13] = molecular target: Tyrosine-protein kinase ABL1 (Homo sapiens) (UniProt P00519); test: Inhibition of ABL (unknown origin) at 100 nM relative to control
[14] = molecular target: Hepatocyte growth factor receptor (Homo sapiens) (UniProt P08581); test: Inhibition of c-Met (unknown origin) at 100 nM relative to control
Chain of Hepatocyte growth factor receptor (Homo sapiens) (P08581 whole entry): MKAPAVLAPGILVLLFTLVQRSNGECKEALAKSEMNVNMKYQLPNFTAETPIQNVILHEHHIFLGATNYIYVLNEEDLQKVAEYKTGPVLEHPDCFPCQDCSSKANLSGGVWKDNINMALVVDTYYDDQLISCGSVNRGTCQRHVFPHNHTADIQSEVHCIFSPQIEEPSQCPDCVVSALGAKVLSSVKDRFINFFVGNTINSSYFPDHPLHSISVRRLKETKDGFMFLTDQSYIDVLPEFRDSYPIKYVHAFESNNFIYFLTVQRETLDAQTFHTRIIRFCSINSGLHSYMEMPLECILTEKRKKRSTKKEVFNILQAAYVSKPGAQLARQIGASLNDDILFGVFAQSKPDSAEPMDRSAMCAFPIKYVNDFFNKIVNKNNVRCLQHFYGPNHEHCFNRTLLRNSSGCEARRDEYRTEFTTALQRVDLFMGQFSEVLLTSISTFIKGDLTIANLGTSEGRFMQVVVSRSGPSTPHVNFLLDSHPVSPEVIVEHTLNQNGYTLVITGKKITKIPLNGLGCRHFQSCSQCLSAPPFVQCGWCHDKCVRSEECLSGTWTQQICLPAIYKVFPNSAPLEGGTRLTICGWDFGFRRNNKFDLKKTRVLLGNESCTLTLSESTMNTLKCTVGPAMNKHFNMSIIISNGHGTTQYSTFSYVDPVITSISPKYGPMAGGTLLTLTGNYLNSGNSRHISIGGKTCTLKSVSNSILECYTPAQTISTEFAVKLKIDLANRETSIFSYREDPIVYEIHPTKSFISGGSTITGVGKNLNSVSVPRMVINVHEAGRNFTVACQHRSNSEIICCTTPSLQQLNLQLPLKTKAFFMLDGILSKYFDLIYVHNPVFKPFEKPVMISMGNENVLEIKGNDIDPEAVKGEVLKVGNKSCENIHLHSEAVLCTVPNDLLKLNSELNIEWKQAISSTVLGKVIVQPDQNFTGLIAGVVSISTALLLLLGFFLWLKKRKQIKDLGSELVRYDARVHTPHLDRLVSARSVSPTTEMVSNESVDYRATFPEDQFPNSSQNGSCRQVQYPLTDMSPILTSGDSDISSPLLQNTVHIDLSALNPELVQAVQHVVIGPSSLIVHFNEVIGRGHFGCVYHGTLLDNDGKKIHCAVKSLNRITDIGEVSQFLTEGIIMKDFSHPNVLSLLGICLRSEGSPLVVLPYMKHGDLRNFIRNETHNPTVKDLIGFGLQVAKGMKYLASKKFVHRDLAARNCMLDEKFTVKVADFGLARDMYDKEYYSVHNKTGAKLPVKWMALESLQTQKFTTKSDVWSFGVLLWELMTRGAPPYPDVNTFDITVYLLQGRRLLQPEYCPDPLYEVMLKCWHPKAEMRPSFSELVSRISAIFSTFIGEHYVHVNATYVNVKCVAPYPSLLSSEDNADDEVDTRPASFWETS
In short: (§2)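 ELISA with purified recombinant kinase on plates precoated with poly(Glu,Tyr) 4:1 at 20 µg/mL. ATP 10 µM in HEPES pH 7.4 buffer with MgCl2, MnCl2, Na3VO4 and DTT. Run 60 min at 37 °C. Detected with anti-phosphotyrosine PY99, HRP secondary antibody and o-phenylenediamine, read at 490 nm. Inhibition % = [1 − A490/A490 control]×100. 1% DMSO as negative control.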

[15] = molecular target: Fibroblast growth factor receptor 2 (Homo sapiens) (UniProt P21802); test: Inhibition of FGFR2 (unknown origin) at 100 nM relative to control; in short: as §1
[16] = molecular target: ALK tyrosine kinase receptor (Homo sapiens) (UniProt Q9UM73); test: Inhibition of ALK (unknown origin) at 10 nM relative to control
[17] = molecular target: Hepatocyte growth factor receptor (Homo sapiens) (UniProt P08581); test: Inhibition of c-Met (unknown origin) at 10 nM relative to control; in short: as §2
[18] = molecular target: Proto-oncogene tyrosine-protein kinase Src (Homo sapiens) (UniProt P12931); test: Inhibition of c-Src (unknown origin) at 10 nM relative to control; in short: as §2
[19] = molecular target: Cyclin-dependent kinase 1 (Homo sapiens) (UniProt P06493); test: Inhibition of CDK1 (unknown origin) at 10 nM relative to control
Chain of Cyclin-dependent kinase 1 (Homo sapiens) (P06493 whole entry, looked up): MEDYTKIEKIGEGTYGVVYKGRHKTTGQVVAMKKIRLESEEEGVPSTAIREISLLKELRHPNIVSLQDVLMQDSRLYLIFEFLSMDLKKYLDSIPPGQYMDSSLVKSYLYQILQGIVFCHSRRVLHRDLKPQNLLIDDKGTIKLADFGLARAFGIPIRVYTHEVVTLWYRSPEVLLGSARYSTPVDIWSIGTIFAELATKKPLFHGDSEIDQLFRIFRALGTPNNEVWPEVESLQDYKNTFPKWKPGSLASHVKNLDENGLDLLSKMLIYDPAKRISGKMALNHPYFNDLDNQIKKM

[20] = molecular target: Cyclin-dependent kinase 6 (Homo sapiens) (UniProt Q00534); test: Inhibition of CDK6 (unknown origin) at 10 nM relative to control
[21] = molecular target: Epidermal growth factor receptor (Homo sapiens) (UniProt P00533); test: Inhibition of EGFR (unknown origin) at 10 nM relative to control
[22] = molecular target: Platelet-derived growth factor receptor alpha (Homo sapiens) (UniProt P16234); test: Inhibition of PDGFR-alpha (unknown origin) at 10 nM relative to control; in short: as §1
[23] = molecular target: Angiopoietin-1 receptor (Homo sapiens) (UniProt Q02763); test: Inhibition of Tie-2 (unknown origin) at 10 nM relative to control; in short: as §2
[24] = molecular target: Vascular endothelial growth factor receptor 1 (Homo sapiens) (UniProt P17948); test: Inhibition of VEGFR1 (unknown origin) at 10 nM relative to control; in short: as §2
KG-1 = test: Antiproliferative activity against FGFR1 fused human KG1 cells after 72 hrs by CCK8 assay; format: functional, cell-based; details: KG-1, 72 h
In short: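 Cells seeded at low density in growth medium and compounds added the next day. Incubated 72 h, then proliferation read by sulforhodamine B, MTT or CCK-8. IC50 obtained by four-parameter concentration-response curve fitting.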

NCI-H1581 = test: Antitumor activity against human NCI-H1581 cells xenografted in nude mouse assessed as tumor growth inhibition at 20 mg/kg, po qd for 7 to 10 days relative to control; format: functional; details: read-out: TGI
In short: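 Female nude mice, 4-6 weeks old. NCI-H1581 cells (5×10^6 in 200 µL) injected s.c., grown to 700-800 mm³, then 1-mm³ fragments implanted s.c. by trocar. At 100-150 mm³ animals were randomized (vehicle n=12, treated n=6) and dosed orally once daily for 7 days. Tumours measured twice weekly, volume = length×width²/2. TGI calculated from change in tumour volume versus vehicle on the final day, with Student's t-test.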

NCI-H2286 = test: Antitumor activity against human NCI-H2286 cells xenografted in SCID mouse assessed as tumor growth inhibition at 10 mg/kg, po qd for 10 consecutive days relative to control; format: functional; details: read-out: TGI
In short: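 NCI-H2286 xenograft established by s.c. fragment implantation. At 100-150 mm³ mice were randomized (vehicle n=10, treated n=5) and given compound orally once daily for 10 days. Tumour volume = length×width²/2, measured twice weekly. TGI taken on the final day from change in volume relative to vehicle, with Student's t-test.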

Cc1ccc(C(=O)Nc2cccc(C(F)(F)F)c2)cc1-c1ccc2c(-c3cnn(C4CC4)c3)n[nH]c2c1
solubility [1]: 2 µM (≈ 1 µg/mL)
Fa at 2 h, 5 µM [2]: 48.6%
efflux ratio at 2 h, 5 µM [3]: 1.1
inhibition [4]: 100%
inhibition [5]: 99.8%
inhibition [6]: 94.2%
inhibition [7]: 18.1%
inhibition [8]: 100%
inhibition [9]: 94.2%
inhibition [10]: 72.4%
inhibition [11]: 86.2%
inhibition [12]: 31.2%
inhibition [13]: 100%
inhibition [14]: 0.3%
inhibition [15]: 95%
inhibition [16]: 60%
inhibition [17]: 0.2%
inhibition [18]: 64.5%
inhibition [19]: -0.1%
inhibition [20]: 0.5%
inhibition [21]: 10%
inhibition [22]: 59.7%
inhibition [23]: 10.4%
inhibition [24]: 25.8%
IC50 (KG-1): 0.108 µM
inhibition in vivo at 20 mg/kg (NCI-H1581): 98.1%
inhibition in vivo at 10 mg/kg (NCI-H2286): 82.8%
